Series [1] has as its target T1, 17-beta-hydroxysteroid dehydrogenase type 3 (Homo sapiens) (UniProt P37058).
T1 sequence (whole entry): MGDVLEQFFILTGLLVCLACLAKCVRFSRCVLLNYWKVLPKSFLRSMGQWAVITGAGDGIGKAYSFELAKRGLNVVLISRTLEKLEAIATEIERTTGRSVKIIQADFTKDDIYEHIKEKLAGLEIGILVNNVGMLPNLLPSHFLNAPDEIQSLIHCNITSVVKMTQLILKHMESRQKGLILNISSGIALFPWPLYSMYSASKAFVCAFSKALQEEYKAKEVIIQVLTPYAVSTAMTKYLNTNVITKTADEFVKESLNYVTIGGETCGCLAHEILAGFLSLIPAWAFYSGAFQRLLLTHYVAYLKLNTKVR
Nature of the series: Inhibition of 17beta-HSD3 (unknown origin) expressed in human LNCAP cells assessed as reduction in [14C]-testosterone formation from [14C]-4-androstene-3,17-dione at 1 uM measured after 1 hr relative to control. The class given is cell-based. A digest of the protocol:
(§1)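 LNCaP cells stably transfected with 17β-HSD3 were plated at 10,000 per well in hygromycin-free medium and grown 2 days. They were then given 15 nM [14C]-4-androstenedione plus inhibitor at 0.1, 0.5 or 1.0 µM (0.05% DMSO final) for 1 h. Steroids were ether-extracted, separated by TLC and quantified by radioimaging. Results are % inhibition of conversion to T.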

The target of series [2] is T2, 17-beta-hydroxysteroid dehydrogenase type 3 (Homo sapiens, UniProt P37058).
T2 sequence (P37058 whole entry): T1 sequence (whole entry)
Nature of the series: Inhibition of 17beta-HSD3 (unknown origin) expressed in human LNCAP cells assessed as reduction in [14C]-testosterone formation from [14C]-4-androstene-3,17-dione measured after 1 hr. The series is classed as cell-based. Put shortly:
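Transfected LNCaP[17β-HSD3] cells were incubated 1 h with 15 nM [14C]-4-androstenedione and inhibitor at seven concentrations (0.001–5.0 µM; 0.05% DMSO). [14C]-T formation was measured by TLC and radioimaging. IC50 was obtained by curve fitting, averaging two independent experiments in triplicate.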

Series [3] deals with T1, 17-beta-hydroxysteroid dehydrogenase type 3 (Homo sapiens). Nature of the series: Inhibition of 17beta-HSD3 (unknown origin) expressed in human LNCAP cells assessed as reduction in [14C]-testosterone formation from [14C]-4-androstene-3,17-dione at 0.5 uM measured after 1 hr relative to control. The class given is cell-based. Put shortly:
as §1

For series [4] the target is unchanged. Nature of the series: Inhibition of 17beta-HSD3 (unknown origin) expressed in human LNCAP cells assessed as reduction in [14C]-testosterone formation from [14C]-4-androstene-3,17-dione at 0.1 uM measured after 1 hr relative to control. The class given is cell-based. A digest of the protocol: as §1
Series [5] relates to LAPC4. Nature of the series: Androgenic activity in human LAPC4 cells expressing androgen receptor assessed as effect on cell proliferation at 0.1 uM supplemented with fresh medium containing compounds every 3 days for 7 days by MTS assay (reference value: 100%). The class given is ADME, cell-based. The note with it: lapc4, 168 h. A digest of the protocol:
(§2)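 Androgen-dependent LAPC-4 cells were seeded at 5,000 per well in IMDM with 5% dextran-coated charcoal-treated FBS and pre-incubated 24 h at 37 °C, 5% CO2. Compounds were added from DMSO stock at 0.1, 0.5 and 1.0 µM, with 0.05% DMSO in controls. Incubation lasted 7 days, with a medium change at day 3. Growth was read by MTS (4 h, 490 nm) as % of untreated control (100%), in triplicate.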
For orientation: Tetrazolium dyes change colour on reduction, which living cells bring about.

Series [6] deals with LAPC4. Description: Androgenic activity in human LAPC4 cells expressing androgen receptor assessed as effect on cell proliferation at 0.5 uM supplemented with fresh medium containing compounds every 3 days for 7 days by MTS assay (reference value: 100%). The class given is ADME, cell-based. The conditions noted are these: lapc4, 168 h. Put shortly: as §2
Series [7] deals with LAPC4. Nature of the series: Androgenic activity in human LAPC4 cells expressing androgen receptor assessed as effect on cell proliferation at 1 uM supplemented with fresh medium containing compounds every 3 days for 7 days by MTS assay (reference value: 100%). The series is classed as ADME, cell-based. The conditions noted are these: lapc4, 168 h. A digest of the protocol:
as §2

Series [8] is described as follows: Stability of the compound in human liver S9 fraction at 10 uM measured after 1 hr by NADPH by HPLC-MS analysis. The series is classed as ADME, subcellular. The note with it: s9, 1 h. A digest of the protocol: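 Substrate (10 µM) was incubated 1 h at 37 °C with 40 µg human liver S9 fraction in 50 mM Tris with 10 mM MgCl2, with or without 10 mM NADPH. The reaction was stopped with MeOH. Remaining parent was measured by HPLC-MS (UV 190 nm) as the AUC ratio with/without NADPH ×100. Values are the mean ± SD of four independent experiments.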

Series [9] deals with LAPC4. Nature of the series: Antiproliferative activity against human LAPC4 cells expressing androgen receptor assessed as inhibition of cell proliferation supplemented with fresh medium containing compounds every 3 days for 7 days by MTS assay. The class given is functional, cell-based. A digest of the protocol: as §2

One may read the inhibition as how much of the control response was suppressed. What is called IC50 is the concentration needed to halve the response being measured. Take `CC1CN(S(=O)(=O)c2ccccc2C(F)(F)F)C(C)CN1CC(F)c1ccc2c(c1)CC[C@@H]1[C@@H]2CC[C@]2(C)C(=O)CC[C@@H]12` (mixture of isomers): the inhibition in series [1] is 90%; in series [3], 80%; in series [4], 30%. In addition, in [2], the IC50 came out at 250 nM.
On to `CC1CN(S(=O)(=O)c2ccccc2C(F)(F)F)C(C)CN1C[C@@]1(O)CC[C@@]2(C)[C@@H](CC[C@@H]3[C@@H]2CC[C@]2(C)C(=O)[C@H](O)C[C@@H]32)C1` (some centres undefined), for which the Activity in the series on LAPC4 [5] is 114%; in the series with LAPC4 [6], 83.1%; in the series with LAPC4 [7], 69.3%. The figures for the inhibition in [1], in series [3] and in [4] were 80%, 60% and 0%, respectively.
As for `CC1CN(S(=O)(=O)c2ccccc2C(F)(F)F)C(C)CN1C[C@@]1(O)CC[C@@]2(C)[C@@H](CC[C@@H]3[C@@H]2CC[C@]2(C)[C@@H](O)[C@H](F)C[C@@H]32)C1` (some centres undefined), the figures for the Activity in the series on LAPC4 [5], with LAPC4 [6] and with LAPC4 [7] were 153.6%, 149.7% and 142.4%, respectively. Besides, the figures for the inhibition in series [1], in series [3] and in [4] were 70%, 58% and 12%, respectively.
Regarding `CC1CN(S(=O)(=O)c2ccccc2C(F)(F)F)C(C)CN1C[C@@]1(O)CC[C@@]2(C)[C@@H](CC[C@@H]3[C@@H]2CC[C@@]2(C)[C@H]3CC[C@@]23CO3)C1` (some centres undefined), the Activity in the series on LAPC4 [5] is recorded as 92.6%; with LAPC4 [6], 61.2%; in the series with LAPC4 [7], 49.3%. Further, the inhibition worked out at 20% in series [1], 10% in [3] and 5% in series [4].
Regarding `CC1CN(S(=O)(=O)c2ccccc2C(F)(F)F)C(C)CN1C[C@@]1(O)CC[C@@]2(C)[C@@H](CC[C@@H]3[C@@H]2CC[C@]2(C)[C@@H](O)[C@H](O)C[C@@H]32)C1` (some centres undefined), the results for the Activity in the series on LAPC4 [5], with LAPC4 [6] and in the series on LAPC4 [7] were 90.8%, 54.1% and 43.8%, respectively. The inhibition in series [1] amounted to 55%; in series [3], 48%; in series [4], 20%.
`CC(=O)[C@H]1CC[C@H]2[C@@H]3CC[C@H]4C[C@@](O)(CN5CC(C)N(S(=O)(=O)c6ccccc6C(F)(F)F)CC5C)CC[C@]4(C)[C@H]3CC[C@]12C` (some centres undefined): the Activity came out at 45.9% in the series on LAPC4 [5], 26.4% in the series with LAPC4 [6] and 27.1% in the series with LAPC4 [7]. The inhibition in series [1] is 42%; in series [3] it was 30%; in series [4], 10%. Also, the IC50 in series [2] came to 2600 nM. The Stability entry in series [8] is “Stable”.
With `CO[C@H]1CC[C@H]2[C@@H]3CC[C@H]4C[C@@](O)(CN5CC(C)N(S(=O)(=O)c6ccccc6C(F)(F)F)CC5C)CC[C@]4(C)[C@H]3CC[C@]12C` (some centres undefined), the inhibition in series [1] turned out to be 30%; in [3], 18%; in series [4], 10%.
As for `C#C[C@]1(O)CC[C@H]2[C@@H]3CC[C@H]4C[C@@](O)(CN5CC(C)N(S(=O)(=O)c6ccccc6C(F)(F)F)CC5C)CC[C@]4(C)[C@H]3CC[C@@]21C` (some centres undefined), the Activity was found to be 130.9% in the series with LAPC4 [5], 95.8% in the series on LAPC4 [6] and 81.2% in the series on LAPC4 [7]. In addition, the inhibition is 40% in [1], 30% in series [3] and 5% in series [4].
For the compound `CC1CN(S(=O)(=O)c2ccccc2C(F)(F)F)C(C)CN1CC(O)c1ccc2c(c1)CC[C@@H]1[C@@H]2CC[C@]2(C)C(=O)CC[C@@H]12` (single isomer, unassigned; diastereomer A) [listing 1 of 2 here], the Activity in the series on LAPC4 [5] came to 115%; in the series on LAPC4 [6], 94.9%; with LAPC4 [7], 81.9%. In [2], the IC50 worked out at 140 nM.
Consider `CC1CN(S(=O)(=O)c2ccccc2C(F)(F)F)C(C)CN1C[C@@]1(O)CC[C@@]2(C)[C@@H](CC[C@@H]3[C@@H]2CC[C@]2(C)[C@@H](O)CC[C@@H]32)C1` (some centres undefined), for which the results for the Activity with LAPC4 [5], in the series on LAPC4 [6] and in the series on LAPC4 [7] were 116.4%, 88.1% and 31.3%, respectively. Further, the figures for the inhibition in series [1], in [3] and in [4] were 94%, 78% and 38%, respectively. In addition, in series [2], the IC50 was 190 nM.
On to `CC1CN(S(=O)(=O)c2ccccc2C(F)(F)F)C(C)CN1CC(O)c1ccc2c(c1)CC[C@@H]1[C@@H]2CC[C@]2(C)C(=O)CC[C@@H]12` (single isomer, unassigned; diastereomer B), for which the inhibition in series [1] was 100%; with LAPC4 [9], “Dose-dependent effect”; in [3], 98%; in series [4] it was 84%.
In the case of `CC1CN(S(=O)(=O)c2ccccc2C(F)(F)F)C(C)CN1CC(O)c1ccc2c(c1)CC[C@@H]1[C@@H]2CC[C@]2(C)C(=O)CC[C@@H]12` (single isomer, unassigned; diastereomer A) [listing 2 of 2 here], the values for the inhibition in series [1], in series [3] and in [4] were 98%, 95% and 50%, respectively.
With `CC1CN(S(=O)(=O)c2ccccc2C(F)(F)F)C(C)CN1C[C@@]1(O)CC[C@@]2(C)[C@@H](CC[C@@H]3[C@@H]2CC[C@]2(C)C(=O)[C@H](F)C[C@@H]32)C1` (some centres undefined), the Activity amounted to 147.7% in the series with LAPC4 [5], 134.2% in the series with LAPC4 [6] and 126.6% in the series on LAPC4 [7]. Besides, the inhibition in series [1] is 90%; in [3], 75%; in [4], 22%. In addition, the IC50 in series [2] was determined as 200 nM. For the same compound, in series [8], the Stability result is on record as “Stable”.
`CC1CN(S(=O)(=O)c2ccccc2C(F)(F)F)C(C)CN1C[C@@]1(O)CC[C@H]2[C@@H](CC[C@@H]3[C@@H]2CC[C@]2(C)C(=O)CC[C@@H]32)C1` (some centres undefined): the Activity was 92.8% in the series with LAPC4 [5], 66.3% in the series on LAPC4 [6] and 63.1% in the series on LAPC4 [7]. In addition, the inhibition in series [1] stood at 94%; in series [3] it was 82%; in series [4], 20%. For the same compound, the IC50 in series [2] is 220 nM. Moreover, the Stability entry in [8] is reported as “Unstable”.
